Reference: PubChem BioAssay AID504933 (The Scripps Research Institute Molecular Screening Center, 2011)

Biological target: Nuclear receptor subfamily 5 group A member 2 (Homo sapiens) (UniProt O00482)
Assay: inhibition of LRH1-driven StAR promoter reporter, late-stage follow-up, LRH-1 inverse agonist project, cell-based, luminescence, assay provider, powder samples (AID 504933)
Conditions: HEK293T LRH1 + StAR-luciferase reporter, 20 h
Procedure, shortened: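 system = HEK293T with LRH1 plus StAR luciferase reporter | times = 24 h bulk transfection before re-plating, then 20 h compound exposure | benchmarks = DMSO vehicle-treated wells as normalisation reference | compound = Nine-point dilution series topping at 10 µM, plus single 10 µM test | detection = luciferase reporter luminescence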

Sequence of Nuclear receptor subfamily 5 group A member 2 (Homo sapiens) (O00482 whole entry, looked up): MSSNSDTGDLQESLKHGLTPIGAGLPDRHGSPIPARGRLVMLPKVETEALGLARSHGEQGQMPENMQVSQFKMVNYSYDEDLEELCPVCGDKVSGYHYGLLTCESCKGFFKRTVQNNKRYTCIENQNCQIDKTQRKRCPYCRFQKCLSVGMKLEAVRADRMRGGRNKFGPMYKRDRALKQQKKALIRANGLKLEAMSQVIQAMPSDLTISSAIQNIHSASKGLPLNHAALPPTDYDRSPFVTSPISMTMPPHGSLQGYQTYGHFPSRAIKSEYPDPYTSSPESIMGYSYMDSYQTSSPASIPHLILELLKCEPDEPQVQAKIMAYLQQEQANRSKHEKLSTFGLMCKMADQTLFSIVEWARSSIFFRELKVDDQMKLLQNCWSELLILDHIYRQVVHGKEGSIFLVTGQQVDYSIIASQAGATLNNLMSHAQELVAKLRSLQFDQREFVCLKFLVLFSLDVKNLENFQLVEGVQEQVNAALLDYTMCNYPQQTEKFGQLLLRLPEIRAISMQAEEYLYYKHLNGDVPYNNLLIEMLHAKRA

O=c1cc(N2CCN(c3cccc(C(F)(F)F)c3)CC2)[nH]c(=O)n1C1CCCCC1
IC50: 2120 nM

O=c1cc(N2CCN(c3cccc(Cl)c3)CC2)[nH]c(=O)n1C1CCCCC1
IC50: 2050 nM
